Bioassay records from PubChem BioAssay.
CSC inhib: blocks cancer stem cells | 1.1% of 300,000 active | cancer stem cell-like cells viability, luminescence | AID 2717 | inhibition, % at 7.5 µM; in the data active means inhibition above about 75%; inconclusive means no clear call, values can overlap the other calls; tested in HMLE shEcad cells
Beta cell apopt: beta cell apoptosis inhibition; 0.8% of 300,000 active; protection from apoptosis, % (test concentration not listed); AID 435005; INS-1E cytokine-induced death, ATP luminescence, 48 h; percent of positive-control rescue, neutral wells zero;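 active means Every replicate reaches about 75%, or at least half do and their mean reaches it too, limit read from the data; inconclusive means At least half of replicates reach the limit but their mean does not; inactive means Under half of replicates reach the limit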;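 further: 0% = cytokine-treated negative control wells and 100% = positive control rescue; higher means more ATP so stronger rescue from cytokine killing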
L major viab: inhibitors of Leishmania major promastigote growth | 9% of 200,000 active | inhibition, % at 10 µM | Leishmania major promastigotes, resazurin fluorescence viability; in the data active means inhibition above about 50%;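 further: promastigotes grown with compound for 44 hours at 28 °C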
Mdm2 MdmX PPI: human Mdm2/MdmX binding inhibition; O15151+Q00987; SaOS-2 split-luciferase Mdm2/MdmX complementation, luminescence; inhibition, % at 8 µM; 3% of 330,000 active;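 active means inhibition of at least 50% at 8 µM in the primary screen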
Target sequence (O15151 whole entry, looked up): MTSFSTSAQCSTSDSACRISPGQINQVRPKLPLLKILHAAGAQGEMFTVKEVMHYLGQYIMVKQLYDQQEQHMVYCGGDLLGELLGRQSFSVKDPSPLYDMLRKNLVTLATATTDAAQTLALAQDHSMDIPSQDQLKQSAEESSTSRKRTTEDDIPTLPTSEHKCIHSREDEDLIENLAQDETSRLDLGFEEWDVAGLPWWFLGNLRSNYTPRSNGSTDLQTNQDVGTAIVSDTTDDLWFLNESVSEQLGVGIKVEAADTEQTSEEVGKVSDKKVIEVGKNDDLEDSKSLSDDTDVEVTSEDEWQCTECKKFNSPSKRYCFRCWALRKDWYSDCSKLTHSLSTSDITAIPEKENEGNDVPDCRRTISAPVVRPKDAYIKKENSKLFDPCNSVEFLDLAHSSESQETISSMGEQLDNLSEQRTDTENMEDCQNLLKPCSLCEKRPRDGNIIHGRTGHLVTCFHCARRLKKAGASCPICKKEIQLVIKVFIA
Target sequence (Q00987 whole entry, looked up): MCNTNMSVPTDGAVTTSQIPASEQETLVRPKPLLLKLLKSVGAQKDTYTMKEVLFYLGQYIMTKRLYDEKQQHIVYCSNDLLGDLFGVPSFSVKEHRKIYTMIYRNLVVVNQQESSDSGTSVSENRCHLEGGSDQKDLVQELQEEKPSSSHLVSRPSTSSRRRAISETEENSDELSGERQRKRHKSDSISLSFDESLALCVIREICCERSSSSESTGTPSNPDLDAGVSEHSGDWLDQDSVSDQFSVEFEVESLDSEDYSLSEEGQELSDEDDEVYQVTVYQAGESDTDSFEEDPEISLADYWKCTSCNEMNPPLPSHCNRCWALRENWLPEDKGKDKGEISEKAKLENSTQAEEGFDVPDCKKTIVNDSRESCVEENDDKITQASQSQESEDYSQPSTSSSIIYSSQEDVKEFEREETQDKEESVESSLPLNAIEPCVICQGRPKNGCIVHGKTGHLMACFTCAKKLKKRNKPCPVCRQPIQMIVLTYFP
SKKanGAS inh: blocks kanamycin growth of S. pyogenes SKKanGAS strain; inhibition, % at 7.5 µM; 1.3% of 300,000 active; BacTiter-Glo, 6 h; AID 1662;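 active means mean replicate score, as percent of positive control median, at least 50; inconclusive means mean below 50 but one replicate at or above 50; inactive means mean and every replicate below 50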;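 further: strain carries kanamycin resistance gene driven by streptokinase promoter and grows in 40 µg/ml kanamycin; loss of luminescence reflects streptokinase promoter inhibition or plain growth inhibition; 0% = median of DMSO wells and 100% = positive control at its reference dose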
T cruzi repl: blocks replication of Trypanosoma cruzi; 1.4% of 300,000 active; inhibition, % (no concentration beside the values); T. cruzi beta-gal in NIH3T3, luminescence, 90 h;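 active means mean inhibition across valid replicates above about 55%, limit read from the data; inconclusive means mean below that limit but half or more replicates reach it; inactive means mean below it, under half of replicates reach it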;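 further: signal also drops with host cell toxicity which is not excluded here; 0% = plate median of DMSO wells and 100% = zero luminescence signal; higher percent means less beta-gal luminescence so fewer parasites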
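System: Mouse NIH/3T3 fibroblasts infected with β-gal-expressing T. cruzi Tulahuen C4 | Quantity: NIH/3T3 cells, 5,000 per well | Reagent: 5000 reporter trypomastigotes per well | Dosing: Compound pinned at 50 nL/well, DMSO | Schedule: 3 h host attachment, then at least 90 h co-culture | Detection: GalScreen luminescence, 60 min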
Lmaj promast 1uM: L. major promastigote growth inhibition, 1 uM repeat; shares compounds with L major viab; resazurin fluorescence, 48 h; inhibition, % at 1 µM; 13% of 1,100 active; AID 1258;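 active means inhibition above about 50% in both repeat tests, limit read from the data; inconclusive means one repeat under the set limit, the other over it; inactive means both repeats under the set limit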
Mdm2-MdmX conf: human Mdm2/MdmX binding inhibition, confirmed; shares compounds with Mdm2 MdmX PPI; luminescent assay; inhibition, % at 8 µM; 55% of 10,000 active; in the data active means inhibition above about 40%
FLuc counter: counter-screen for Mdm2/MdmX inhibitors: full-length luciferase | shares compounds with Mdm2 MdmX PPI | SaOS-2 full-length luciferase counterscreen, luminescence | inhibition, % at 8 µM | 77% of 6,200 active;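 active means mean inhibition at 8 µM reaching about 37%, which flags the compound as non-specific, limit read from the data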;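 further: p53-null SaOS-2 cells with luciferase driven by a doxycycline-inducible promoter; compound on cells about two nights before reading with doxycycline added after day one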
* marks the source's active call; other numbers are inactive results; ? = inconclusive; . = no result given. Shown are actives, neighbours in structure and some others; about 9.4% of the full set was active somewhere.

SMILES	CSC inhib	Beta cell apopt	L major viab	Mdm2 MdmX PPI	SKKanGAS inh	T cruzi repl	Lmaj promast 1uM	Mdm2-MdmX conf	FLuc counter
CCOC(=O)C1=C(c2ccccc2)O/C(=C(/C#N)C(F)(F)F)S1	56.1	115.8*	73.6*	100.7*	10.3	70.1*	9.1	99.0*	-0.3
Cc1ccc(NC(=O)CCC(=O)NNC(=O)c2ccccc2)c(C)c1	-8.0	0.1	-1.8	3.5	-5.0	-10.4	.	.	.
CCOC(=O)c1c(NC(=O)/C=C/c2ccc3c(c2)OCO3)sc(C)c1C	.	.	-2.3	.	.	.	.	.	.
O=C(Nc1ccc(Cl)cc1)N1CCCN(Cc2ccc(F)cc2)C1	11.3	1.6	92.3*	53.0*	9.4	49.0	.	29.1	.
COc1ccc2[nH]c(C(=O)O)c(CCNC(C)=O)c2c1	-12.9	-0.5	1.2	-12.5	-0.2	-13.6	.	.	.
COc1ccc(-c2nc(NC(=O)c3cc(C(C)(C)C)nn3C)sc2C)cc1	80.9*	85.1*	70.2*	60.7*	38.0	57.0*	8.8	32.1	.
CC1(C)Cc2c(c(N3CCOCC3)nc3sc4c(NN)ncnc4c23)CS1	87.2*	81.1*	97.1*	60.6*	17.4	26.7	.	12.3	.
Cc1cc2c(c(/C=C/C(=O)c3ccccc3)c1)OC1(C=C2)Oc2ccccc2C(=O)N1C (stereo not given)	138.0*	-4.9	97.7*	91.2*	22.4	42.5	25.3	83.5*	47.6*
COc1cccc(NC(=S)NC2CC3CCCC(C2)N3C2CCCC2)c1 (stereo not given)	2.9	-7.8	37.5	-5.8	4.8	-25.1	.	.	.
CCOC(=O)/C=C/S(=O)(=O)c1ccc(NC(C)=O)cc1	54.3	22.8	-3.7	68.3*	6.3	11.5	.	52.8*	21.1
COC(=O)c1ccc(C(=O)N2CCCC(CNC(=O)c3ccc(F)cc3)C2)cc1 (stereo not given)	-2.0	-1.1	.	21.5	-1.9	-20.5	.	.	.
Cc1cc(=O)oc2cc(OCc3cc4c(cc3Cl)OCO4)ccc12	-12.9	8.3	-6.8	89.1*	-4.8	3.9	.	-17.6	.
CC(C)COc1cccc(-c2cc(C(=O)N/N=C/c3ccncc3)c3ccccc3n2)c1	-2.2	19.3	.	80.5*	.	.	.	84.3*	47.2*
O=S(=O)(c1ccc(OCC2CO2)cc1)c1ccc(OCC2CO2)cc1 (stereo not given)	14.9	25.5	2.8	87.2*	8.6	-38.9	.	33.8	.
COc1cc2[nH]c3c(N4CCN(c5ccccn5)CC4)ncnc3c2cc1OC	21.7	26.8	100.4*	68.8*	18.4	-1.6	-29.0	40.6*	52.9*
COC(=O)c1sccc1NC(=O)/C=C/c1c(Cl)cccc1Cl	-3.8	13.9	0.8	11.6	4.4	7.2	.	.	.
CCOC(=O)C1=CN(Cc2cccc(F)c2)S(=O)(=O)N(C)C1c1ccc2ccccc2c1 (stereo not given)	.	.	.	31.2	.	.	.	.	.
O=C(Cn1cnc([N+](=O)[O-])c1)Nc1cc(Oc2ccc(Cl)cc2Cl)cc([N+](=O)[O-])c1	72.5	17.2	99.8*	55.6*	13.1	57.3*	62.1*	25.6	.
COc1cc(/C=C/c2nc3ccccc3s2)cc(OC)c1O	-0.8	-1.6	-7.7	-13.0	-0.4	-1.6	.	.	.
O=C(O)c1ccc(N2CCN(Cc3ccc4c(c3)OCO4)CC2)c([N+](=O)[O-])c1	-10.5	-4.7	.	3.3	7.5	-5.0	.	.	.
O=C1CC(c2ccccc2)CC(O)=C1C=NCc1ccccc1 (stereo not given)	-6.3	5.0	20.9	-1.8	-4.8	-5.6	.	.	.
Nc1ccc2nn(-c3cccc4ccccc34)nc2c1	-8.0	74.6*	99.4*	52.8*	3.6	5.6	-8.5	-0.6	.
Nc1c(Cl)ncnc1NCc1ccccc1	-10.1	3.9	.	-0.1	1.0	-11.2	.	.	.
COc1ccc(CC(=O)N[C@@H](C)C(=O)N2CCC3(CC2)NCCc2[nH]cnc23)cc1	-6.0	.	.	0.0	-5.0	8.6	.	.	.
CCc1ccccc1NC(=O)CN1CCN(C(=O)CNC(=O)c2ccc(-c3ccccc3)cc2)CC1	.	13.4	.	50.5*	.	.	.	24.6	.
SMILES	CSC inhib	Beta cell apopt	L major viab	Mdm2 MdmX PPI	SKKanGAS inh	T cruzi repl	Lmaj promast 1uM	Mdm2-MdmX conf	FLuc counter
Cn1nc(-c2ccc(Cl)cc2)nc2c(=O)n(C)c(=O)nc1-2	118.5*	99.4*	50.3*	82.6*	84.3*	55.8*	80.6*	79.6*	19.8
COc1ccc(Oc2ccc(/C=C/C(=O)c3cccc(OC)c3)cc2[N+](=O)[O-])cc1	.	-7.4	100.3*	96.7*	-22.9	-7.1	.	18.6	26.2
CCOC(=O)CNC(=O)COc1coc(CN2CCN(c3ccc(F)cc3)CC2)cc1=O	-16.5	.	.	-0.8	-3.5	-6.0	.	.	.
COC(=O)c1ccc[n+](CCc2c[nH]c3ccccc23)c1	-8.2	-1.5	.	-18.7	-1.7	-13.9	.	.	.
CC(=O)Oc1cc2c(cc1Cl)C1(CC(c3ccccc3Cl)O2)CC(C)(C)NC(=S)N1 (stereo not given)	47.4	8.7	97.8*	56.2*	28.2	39.2	-15.1	11.7	.
COc1cc2c(c(OC)c1OC)-c1ccc(OC)c(=O)cc1[C@@H](N(C)CC#CCO)CC2	64.6	48.2	.	51.0*	0.0	21.7	.	52.8*	117.5*
CCN(CC)CCNc1ncnc2c1sc1nc(N3CCOCC3)c3c(c12)CCCC3	-0.2	11.6	.	70.6*	1.3	25.6	.	36.4	64.8*
COC1=C(N)C(=O)c2nc(-c3nc(C(=O)O)c(C)c(-c4ccc(OC)c(OC)c4O)c3N)ccc2C1=O	.	.	64.9*	100.3*	.	.	19.2	100.0*	1.6
COc1ccccc1CNC(=O)CN(C)S(=O)(=O)c1ccc(Br)s1	-6.2	2.1	.	13.5	-5.9	1.8	.	.	.
O=C(NCc1cccnc1)/C(=C/c1ccc(-c2cccc(Cl)c2)o1)S(=O)(=O)c1ccccc1	100.2*	112.2*	100.4*	98.8*	-1.7	48.3	.	99.7*	50.8*
COc1ccc(-n2nc(C(=O)Nc3ccc(OC)c(OC)c3)c3c4ccccc4n(C)c3c2=O)cc1	-2.5	17.9	1.4	75.6*	9.7	16.6	.	38.3	.
COc1cccc(/C=N/NC(=O)c2ccc(-c3ccccc3)cc2)c1O	?	106.9*	99.8*	76.3*	22.2	-7.5	-18.3	77.0*	23.0
Cc1ccc(S(=O)(=O)N(C)C)cc1NC(=O)c1ccc(OC(F)(F)F)cc1	-0.4	0.7	-1.3	10.8	-3.1	-3.1	.	.	.
C[C@@H]1CN([C@@H](C)CO)C(=O)c2cccc(NC(=O)C3CCCCC3)c2O[C@@H]1CN(C)C(=O)NC1CCCCC1	.	-1.5	.	1.2	.	.	.	.	.
